RGS4 act = potentiators or activators of RGS4 | HEK293 M3R/inducible RGS4, carbachol calcium flux Fluo4; active compounds read low | B-score at 10 µM | hit rate 0.92% among 310,000;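 active means B-score of the integrated calcium signal more than 4 SD below the library mean, with starting fluorescence not abnormally high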;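 further: negative B-score means reduced calcium response which marks RGS4 activation or potentiation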
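Assay system: HEK293 FlpIn-TREx cells, stable M3R, doxycycline-inducible RGS4 / Probe or stimulus: carbachol, ECmax concentration / Times: overnight RGS4 induction, 30 min dye load 37 °C, 20 min compound RT / Signal: kinetic calcium fluorescence imaging with Fluo4-AM dye, 2 µM / Measure: Agonist-evoked peak-minus-minimum fluorescence over baseline, integrated ratio, B score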
MrgX1 PAM = human MrgX1 positive allosteric modulation, primary screen; Q96LB2; hit rate 0.63% among 310,000; B-score at 10 µM; MrgX1-HEK293, Fluo-4 calcium flux, FDSS; active compounds read high;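 active means plate-corrected calcium response at least 3 library SD above typical, normal starting fluorescence, not activating the receptor alone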;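 further: compound read alongside a low EC10 to EC30 dose of BAM8-22 agonist; peak minus trough fluorescence over baseline measured at the second addition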
Target sequence (Q96LB2 whole entry, looked up): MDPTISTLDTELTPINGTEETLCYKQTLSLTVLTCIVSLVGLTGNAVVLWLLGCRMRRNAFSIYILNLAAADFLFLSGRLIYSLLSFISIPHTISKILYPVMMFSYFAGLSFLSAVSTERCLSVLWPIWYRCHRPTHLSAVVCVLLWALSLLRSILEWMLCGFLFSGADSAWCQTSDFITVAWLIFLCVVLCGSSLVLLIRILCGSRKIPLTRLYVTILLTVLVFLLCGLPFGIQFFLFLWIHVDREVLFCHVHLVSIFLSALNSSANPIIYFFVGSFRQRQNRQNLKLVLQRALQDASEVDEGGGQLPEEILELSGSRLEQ
MrgX1 agonist = activates human MrgX1 receptor signaling | Q96LB2 | MrgX1-HEK293 cells, Fluo-4 calcium fluorescence, agonist mode; active compounds read high | B-score at 10 µM | hit rate 0.44% among 310,000 | AID 588627;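 active means calcium response B-score plate-corrected fluorescence ratio at least 3 library SD, with starting fluorescence B-score inside 5 SD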
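System – MrgX1-expressing HEK293 cells · Incubation – cells plated overnight, dye loaded 0.5 h 37 °C, 0.5 h room temperature · Technique – kinetic Fluo-4 NW fluorescence of intracellular calcium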
RGS4 block = inhibitors of human RGS4 | P49798 | HEK293 M3R/RGS4 inducible, Fluo-4 calcium flux; active compounds read high; triggered by carbachol at its EC20 | B-score at 10 µM | hit rate 0.45% among 310,000 | AID 463165;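 active means B-score, a plate-corrected calcium signal, over three deviations above library mean, with baseline fluorescence within five deviations of library mean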;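 further: RGS4 expression induced by doxycycline in cells with stable M3 receptor; B-score is computed from the integrated fluorescence ratio over baseline after carbachol; higher B-score means a larger calcium signal and so more RGS4 inhibition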
MrgX1 antagonist = blocks BAM8-22 activation of human MrgX1 receptor; Q96LB2; MRGX1-HEK293 calcium flux, Fluo-4, BAM8-22 antagonism; active compounds read low; B-score at 10 µM; hit rate 1.3% among 310,000; AID 588676;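 active means calcium-response B-score plate-corrected more than 3 library SD below zero, starting fluorescence within 5 deviations, no agonist response on first addition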;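 further: peak minus trough fluorescence over baseline after final BAM8-22 challenge near maximal dose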
RGS4 block valid = validation of RGS4 inhibitors; HEK293 M3R/RGS4, carbachol calcium Fluo-4 fluorescence; carbachol added at its EC20; 0 = buffer wells, 100 = carbachol control; AID 492999; hit rate 65% among 1,700; shares compounds with RGS4 block; calcium response, % at 10 µM;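 active means duplicate-averaged calcium response above the buffer-only control mean plus 5 SD of those controls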;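 further: integrated fluorescence ratio F max minus min over baseline F0; higher response in RGS4-induced cells means RGS4 inhibition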
M3R Ca ctr = counter-screen for RGS4 inhibitors: effect in non-induced cells. shares compounds with RGS4 block. HEK293 M3R non-induced, carbachol calcium Fluo-4; submaximal (EC20) carbachol stimulus; buffer wells 0%, carbachol control wells 100%. activity (percent), % at 10 µM. hit rate 20% among 1,900; call rule not given here;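 further: RGS4 induction absent so cells express M3R without RGS4; higher means more calcium signal and flags a non-specific hit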
M3R basal Ca ctr = second RGS4 inhibitor counter-screen in uninduced cells lacking carbachol; hit rate 22% among 1,900; HEK293 M3R/RGS4 non-induced, Fluo-4 calcium, no carbachol; normalised: buffer wells 0%, carbachol wells 100%; calcium response (agonist-mode artifact), % at 10 µM; shares compounds with RGS4 block;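 active means duplicate-averaged calcium rise in uninduced cells above buffer wells' mean plus 5 SD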
* marks the source's active call; other numbers are inactive results; i = inactive; . = no result given. An excerpt weighted towards active compounds, which were near 3.5% of everything screened.

SMILES | RGS4 act | MrgX1 PAM | MrgX1 agonist | RGS4 block | MrgX1 antagonist | RGS4 block valid | M3R Ca ctr | M3R basal Ca ctr
COC(=O)C1=C(CS(=O)(=O)c2ccc(C)cc2)NC(=O)NC1c1ccc(OC)c(OC)c1 (stereo not given) | i | i | i | i | i | i | i | i
N#CC(C#N)=C1C=CC=CN1/C(=C\c1ccco1)C(=O)c1ccccc1 | . | i | i | . | i | . | . | .
COc1ccc(Nc2nc(-c3ccc(OC)cc3)cs2)cc1 | i | i | i | i | i | i | i | i
O=S(=O)(Nc1ccc(Cl)cc1)c1ccc2c(c1)CCO2 | i | i | i | i | i | . | . | .
CCc1ccc(NC(=O)c2nc(S(=O)(=O)Cc3ccccc3)ncc2Cl)cc1 | i | i | i | i | i | . | . | .
CCOc1ccc(NC(=O)C(C)NS(=O)(=O)c2ccc(NC(C)=O)cc2)cc1 (stereo not given) | i | i | i | i | i | . | . | .
Cc1ccc(/C=C/C(=O)NCc2ccc3c(c2)OCO3)o1 | i | i | i | 5.59* | i | 10.0%* | i | i
O=C1/C(=C/c2ccncc2)CCC/C1=C\c1ccncc1 | i | . | . | 23.6* | . | 107.0%* | i | i
CCOC(=O)N1CCN(C(=O)CSCC(=O)Nc2nc(-c3ccc(Cl)s3)cs2)CC1 | i | i | i | i | i | i | i | i
O=C1NC(=S)S/C1=C\c1coc2ccc(O)cc2c1=O | i | i | i | 6.34* | i | 26.0%* | 65.0%* | i
Nc1sc(-c2ccccc2)cc1C(=O)N/N=C/c1ccc(Cl)cc1 | i | i | i | 4.73* | i | 14.5%* | 28.5%* | i
O=C(NCc1cccc(Cl)c1)c1ccc(S(=O)(=O)Nc2cccc(C(F)(F)F)c2)cc1 | i | i | i | i | i | i | i | i
COc1ccc(Nc2nc(N3CCOCC3)nc(N3CCOCC3)n2)c(OC)c1 | i | i | i | i | i | i | i | i
O=[N+]([O-])c1c(Nc2ccccn2)cc(Cl)c2nonc12 | i | i | i | 10.4* | -4.73* | 54.5%* | i | 8.0%*
Cc1nn(Cc2ccc([N+](=O)[O-])cc2)c(=O)n1-c1cccc(Cl)c1 | i | i | i | i | i | . | . | .
CCOC(=O)[C@@H]1[C@H]2COc3ccccc3[C@H]2N2C(=O)N(c3ccc(C)cc3)C(=O)[C@]12C | i | i | i | i | i | i | i | i
O=[N+]([O-])c1cc2oc3c(c2c(C=NCc2ccccc2)c1O)CCCC3 | i | i | i | i | i | . | . | .
CCOC(=O)N1CCN(CC(=O)N2c3ccccc3Sc3ccccc32)CC1 | i | i | i | i | i | . | . | .
CCn1c(=O)c([N+](=O)[O-])c(Cl)c2ccccc21 | i | 10.2* | i | 6.58* | i | 8.5%* | i | 9.5%*
CS(=O)(=O)N(CC(=O)Nc1cccc([N+](=O)[O-])c1)c1ccccc1 | i | i | i | i | i | . | . | .
COc1ccc(OCCSc2nnc(Cc3cccc4ccccc34)n2N)cc1 | i | i | i | i | i | . | i | i
Cc1[nH]n(-c2ccccc2)c(=O)c1C(C[N+](=O)[O-])c1ccc(Br)cc1 (stereo not given) | i | 6.83* | i | 8.39* | i | 32.0%* | 51.0%* | 27.5%*
O=S(=O)(NCC(c1ccc2c(c1)OCO2)N1CCN(c2ccccc2)CC1)c1ccccc1 (stereo not given) | i | i | i | i | i | . | . | .
COc1ccc(C(=O)/C=C/Sc2nc3ccccc3o2)cc1 | i | i | i | 24.4* | i | 9.5%* | i | i
Nc1nc(Nc2cccc(F)c2)nc(NCCO)c1[N+](=O)[O-] | i | i | i | i | i | . | . | .

Source: PubChem BioAssay
